High-throughput results deposited in PubChem BioAssay by Sanford-Burnham Center for Chemical Genomics.
G6PDH counter – inhibits Leuconostoc G6PDH, flagging false hits in G6PDH-based assays; Purified L. mesenteroides G6PDH, diaphorase/resazurin coupled fluorescence, 45 min; inhibition, % at 5 µM; 200,000 tested, 0.12% active; in the data active means inhibition above about 50%
Diaph inh CS – diaphorase inhibition or chemical oxidation counter-screen; diaphorase resazurin-to-resorufin fluorescence, NADH, 16 min; bacterial (C. kluyveri) enzyme, not human; 190,000 tested, 0.69% active; inhibition, % at 20 µM; AID 1217;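 active means primary screen inhibition at 20 µM above a set limit, cut at about 50% in these data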;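 further: plate controls were DMSO with full reaction for no effect and wells lacking NADH for full effect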
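Assay system: diaphorase enzyme from Clostridium kluyveri; Input: enzyme working solution with 0.14 U/mL diaphorase; Timing: 16 min at room temperature; Technique: resorufin fluorescence, excitation 544 nm, emission 590 nm; Benchmarks: positive control minus NADH, DMSO neutral control.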
HKDC1 inh – HKDC1 (human) hexokinase inhibition | Q2TB90 | recombinant HKDC1, G6PDH/diaphorase resazurin coupled fluorescence | AID 493160 | inhibition, % at 20 µM | 340,000 tested, 0.16% active;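 active means inhibition above about 35% when tested at 20 µM, limit read from the data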;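 further: plate controls were DMSO wells with enzyme for no effect and DMSO wells lacking enzyme for full effect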
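Material: recombinant HKDC1 hexokinase; Amount: HKDC1 at 5 µg/mL; Medium: Tris pH 8.0 buffer with MgCl2, Tween-20, BSA, BME; Schedule: 90 min reaction incubation at room temperature, dark; Technique: coupled resazurin fluorescence, excitation 525 nm, emission 613 nm.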
PfGluPho inh – PfG6PD (Plasmodium falciparum) enzyme inhibition; inhibition, % at 20 µM; 350,000 tested, 0.78% active; AID 504690; PfGluPho enzyme, NADPH resazurin-diaphorase fluorescence;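 active means inhibition reaching at least a set limit at 20 µM in the primary screen, cut at about 59% in these data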;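 further: 0% = DMSO wells with substrate and 100% = DMSO wells lacking glucose-6-phosphate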
PfGluPho conf – PfG6PD inhibition, single-dose confirmed. shares compounds with PfGluPho inh. recombinant PfGluPho, NADPH-diaphorase-resazurin fluorescence. inhibition, % at 20 µM. 2,400 tested, 34% active;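 active means inhibition of at least 50% at 20 µM in any single replicate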;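 further: 0% = DMSO with substrate and 100% = DMSO lacking glucose-6-phosphate substrate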
Diaph ctr 10uM – counter-screen for P. falciparum G6PD inhibitors: diaphorase inhibitors, oxidizers; diaphorase-coupled resazurin reduction, fluorescence, NADPH 10 uM; shares compounds with PfGluPho inh; 820 tested, 39% active; inhibition, % at 20 µM;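 active means average inhibition reaching 50% or more with the compound at 20 µM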;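 further: resorufin red fluorescence formed as diaphorase reduces resazurin using NADPH; 0% = DMSO with enzyme and 100% = DMSO without enzyme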
Diaphorase 30uM – counter-screen for P. falciparum G6PD inhibitors: diaphorase inhibitors, oxidizers; Diaphorase/resazurin coupled assay, resorufin fluorescence, 30 uM NADPH; inhibition, % at 20 µM; 820 tested, 29% active; shares compounds with PfGluPho inh;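 active means inhibition averaging 50% or more, tested at 20 µM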;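 further: 0% = DMSO with enzyme and 100% = DMSO wells lacking diaphorase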
The depositor's hits bear a star; . = no result shown. This is a sample that favours compounds with a hit; in the whole collection about 1.3% have one here.

SMILES	G6PDH counter	Diaph inh CS	HKDC1 inh	PfGluPho inh	PfGluPho conf	others
Cc1ccc(Nc2n[nH]c(=S)s2)c(C)c1	.	.	.	71*	14
CC1=CN2C(=N)/C(=C/c3ccc([N+](=O)[O-])o3)C(=O)N=C2S1	-28	50	1	59*	73*	Diaph ctr 10uM=26;Diaphorase 30uM=35
Cc1nnc(NC(=O)c2ccc3c(c2)OCO3)s1	17	25	-4	17	.
CCCCCn1nc(C(=O)N(CC)c2c(N)n(CCCC)c(=O)[nH]c2=O)c2ccccc2c1=O	.	.	-7	11	.
O=C(c1ccc(Cl)cc1)c1ccccc1C(=O)N1CCOCC1	17	-6	-9	63*	11
Cc1cc(C)c2c(=O)n(CC(=O)Nc3cccc(F)c3)sc2n1	.	.	-7	110*	94*	Diaph ctr 10uM=-3;Diaphorase 30uM=0
Cc1cc(C)c2c(=O)n(CC(=O)Nc3ccc(Cl)cc3)sc2n1	.	.	3	112*	96*	Diaph ctr 10uM=-18;Diaphorase 30uM=5
O=S(=O)(/N=S1\CC=CCN1S(=O)(=O)c1ccccc1)c1ccccc1 (configuration not stated)	.	.	3	64*	22
CN(C)c1cccc2cccc(N(C)C)c12	.	.	7	9	.
CCCCSCCCNC(=O)Nc1ccc(CC)cc1	6	16	0	-14	.
CCOc1cc(/C=N/O)cc(Br)c1OCc1ccc(Cl)cc1	4	18	-3	76*	4
COc1ccc(CCN2CC(C(=O)NCCCn3nc(C)cc3C)CCC2=O)cc1 (configuration not stated)	.	.	-2	-17	.
O=C(Nc1nnc(S(=O)(=O)N2CCOCC2)s1)c1cccc(F)c1	.	.	-6	51	.
CCc1noc(C)c1C(=O)N1CCN(c2cccc(Cl)c2)CC1	.	.	.	13	.
N#Cc1ccc(-c2nc3ccc(Br)cn3c2Cc2ccccc2)cc1	.	.	.	89*	13
COc1ccccc1NC(=O)C1CCCN1C(=O)Nc1ccc(F)cc1 (configuration not stated)	.	.	-4	-12	.
CCCC(=O)Nc1nc(-c2ccc(OC)cc2)cs1	-3	8	-2	17	.
COc1ccc(C2CC(=O)N3CN(c4ccc(C)c(Cl)c4)CSC3=C2C#N)cc1OC (configuration not stated)	18	60*	17	59*	3
Cc1ccc(S(=O)(=O)Oc2cccc(/C=N/Nc3ccc(C(=O)O)cc3)c2)cc1	.	.	7	98*	67*	Diaph ctr 10uM=60*;Diaphorase 30uM=49
COc1ccc(C=NCCc2ccc(OC)c(OC)c2)cc1OC	.	.	.	0	.
Nc1ccn([C@@H]2O[C@H](CNCc3ccc(-c4cc(C(F)(F)F)ccc4Cl)o3)[C@@H](O)[C@H]2O)c(=O)n1	.	.	.	7	.
O=C(c1cc(C2CC2)nn1-c1ccccc1)N1CCN(S(=O)(=O)c2c(F)cccc2F)CC1	.	.	2	7	.
Cc1ccc(Sc2c(C)[nH]n(C(C)(C)C)c2=O)cc1	11	15	-6	-3	.
O=S(=O)(Nc1ccc(Br)cc1)c1cccc(NC(=S)NCCN2CCOCC2)c1	.	.	-2	10	.
CCSc1nnc(Nc2ccc(C)cc2)s1	6	7	-1	66*	24
SMILES	G6PDH counter	Diaph inh CS	HKDC1 inh	PfGluPho inh	PfGluPho conf	others
C=CCNC(=O)c1sc(=S)n(-c2ccc(C(=O)OCC)cc2)c1N	22	10	-11	68*	34
Oc1c(Cl)cc(Cl)cc1/C=C/c1ccc2cccc(O)c2n1	0	0	-8	81*	16
CCOC(=O)c1cnc2ccc(Br)cc2c1NCCO	-22	20	-10	65*	16
O=C(O)CCCn1cc(NC(=O)c2sc3ccccc3c2Cl)cn1	.	.	0	18	.
Cc1cc(OCC(=O)Nc2ccc(CN3CCOCC3)cc2)c2c(C)c(C)c(=O)oc2c1	.	.	-1	-1	.
O=C(COc1ccccc1)OCc1cc(-c2ccco2)on1	.	.	1	3	.
CC(C(=O)N1CCCC1)N(C)CC(=O)Nc1cccc(F)c1 (configuration not stated)	.	.	0	8	.
CCCCn1c(N)c(N(CCOC)C(=O)c2c(-c3ccccc3)noc2C)c(=O)[nH]c1=O	.	.	-4	10	.
CC(Oc1ccccc1C(N)=O)C(=O)Nc1ccc(S(=O)(=O)N2CCCC2)cc1 (configuration not stated)	.	.	-3	13	.
CC1CCc2c(nc3sc4c(c3c2N)CCCC4)C1 (configuration not stated)	-14	13	-6	95*	57*	Diaph ctr 10uM=51*;Diaphorase 30uM=41
Cc1ccc2nc(SCC(=O)c3ccc(Cl)s3)[nH]c2c1	0	9	-3	62*	5
O=S(=O)(c1cccs1)N1CN(Cc2ccc(Cl)cc2)c2nc3ccccc3nc21	6	10	-9	-21	.
O=C(CSc1nnc(CCCN2C(=O)c3cccc4cccc(c34)C2=O)n1-c1ccccc1)NCCCO	-2	44	29	13	.
CC(=O)Nc1ccc2c3c(cccc13)CC2	.	.	0	-13	.
CCOC(=O)CSc1nnc(NC(=O)c2cccc([N+](=O)[O-])c2)s1	10	15	12	80*	58*	Diaph ctr 10uM=51*;Diaphorase 30uM=39
COc1ccc(CN2C(=O)C(CC(=O)NC(c3ccccc3)c3ccccc3)CC(C(=O)N(C(C)C)C(C)C)=C2C)cc1 (configuration not stated)	.	.	.	14	.
CCCn1cc(S(=O)(=O)CC(=O)N2CCc3ccccc32)c2ccccc21	4	35	19	19	.
O=c1c2ccccc2sn1-c1ccccc1F	.	.	.	122*	109*	Diaph ctr 10uM=-8;Diaphorase 30uM=8
Nc1ccc(N(CCO)CCO)cc1	35	53*	10	63*	55*	Diaph ctr 10uM=25;Diaphorase 30uM=14
Cc1ccccc1C(=O)Nc1nc(=S)ss1	2	6	-4	49	.
COc1ccc(CCCc2nnc(SCC(=O)Nc3cc(C)c(C)cc3Br)o2)cc1	-4	13	-6	3	.
CCN(CC)C(=O)C1=C(C)N(CCC2=CCCCC2)C(=O)C(CC(=O)NCc2cccc3ccccc23)C1 (configuration not stated)	.	.	.	10	.
COC(=O)[C@H](CCSC)NC(=O)c1cc2c(cn1)[nH]c1ccccc12	.	.	-14	80*	57*	Diaph ctr 10uM=-10;Diaphorase 30uM=-7
Cc1cc(C)c(Nc2n[nH]c(=S)s2)cc1C	.	.	.	67*	28
S=c1[nH]nc(-c2ccc3ccccc3n2)n1-c1ccccc1Cl	25	14	1	63*	48
CC(C)c1nnc(NC(=O)c2ccc3c(c2)OCO3)s1	33	4	4	73*	20
CCc1[nH]c(=S)c(C#N)c2c1CCCC2	2	18	2	66*	41
CC(=O)Nc1nonc1NC(C)=O	-1	26	-5	-12	.
O=C(CSc1nc2cc([N+](=O)[O-])ccc2n1-c1ccccc1)NCc1ccc2c(c1)OCO2	-15	0	-7	68*	-6
